In ChEMBL document CHEMBL1141933 (J Med Chem, 2005):

Legend:
[1] = target: T1, Protein farnesyltransferase (PFT) (Plasmodium falciparum, UniProt Q5EI73+Q5EI74); assay: Inhibition of biotinylated lamin B peptide farnesylation by Plasmodium falciparum farnesyltransferase; format: protein-complex assay
T1 sequence (Q5EI73 whole entry): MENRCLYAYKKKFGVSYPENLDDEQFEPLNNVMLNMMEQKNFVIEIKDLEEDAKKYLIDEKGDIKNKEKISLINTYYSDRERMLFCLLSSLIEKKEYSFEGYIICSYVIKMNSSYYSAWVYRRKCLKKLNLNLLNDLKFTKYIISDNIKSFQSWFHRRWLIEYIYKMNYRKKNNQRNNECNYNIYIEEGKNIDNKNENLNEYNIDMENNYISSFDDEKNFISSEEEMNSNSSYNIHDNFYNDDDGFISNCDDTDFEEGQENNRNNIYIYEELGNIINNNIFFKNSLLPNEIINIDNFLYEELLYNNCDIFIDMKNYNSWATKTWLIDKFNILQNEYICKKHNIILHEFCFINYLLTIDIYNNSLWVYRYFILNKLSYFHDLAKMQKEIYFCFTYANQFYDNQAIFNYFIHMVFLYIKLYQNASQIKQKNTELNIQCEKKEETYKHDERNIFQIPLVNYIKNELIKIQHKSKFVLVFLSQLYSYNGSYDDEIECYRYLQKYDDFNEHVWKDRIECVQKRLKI
T1 sequence (Q5EI74 whole entry): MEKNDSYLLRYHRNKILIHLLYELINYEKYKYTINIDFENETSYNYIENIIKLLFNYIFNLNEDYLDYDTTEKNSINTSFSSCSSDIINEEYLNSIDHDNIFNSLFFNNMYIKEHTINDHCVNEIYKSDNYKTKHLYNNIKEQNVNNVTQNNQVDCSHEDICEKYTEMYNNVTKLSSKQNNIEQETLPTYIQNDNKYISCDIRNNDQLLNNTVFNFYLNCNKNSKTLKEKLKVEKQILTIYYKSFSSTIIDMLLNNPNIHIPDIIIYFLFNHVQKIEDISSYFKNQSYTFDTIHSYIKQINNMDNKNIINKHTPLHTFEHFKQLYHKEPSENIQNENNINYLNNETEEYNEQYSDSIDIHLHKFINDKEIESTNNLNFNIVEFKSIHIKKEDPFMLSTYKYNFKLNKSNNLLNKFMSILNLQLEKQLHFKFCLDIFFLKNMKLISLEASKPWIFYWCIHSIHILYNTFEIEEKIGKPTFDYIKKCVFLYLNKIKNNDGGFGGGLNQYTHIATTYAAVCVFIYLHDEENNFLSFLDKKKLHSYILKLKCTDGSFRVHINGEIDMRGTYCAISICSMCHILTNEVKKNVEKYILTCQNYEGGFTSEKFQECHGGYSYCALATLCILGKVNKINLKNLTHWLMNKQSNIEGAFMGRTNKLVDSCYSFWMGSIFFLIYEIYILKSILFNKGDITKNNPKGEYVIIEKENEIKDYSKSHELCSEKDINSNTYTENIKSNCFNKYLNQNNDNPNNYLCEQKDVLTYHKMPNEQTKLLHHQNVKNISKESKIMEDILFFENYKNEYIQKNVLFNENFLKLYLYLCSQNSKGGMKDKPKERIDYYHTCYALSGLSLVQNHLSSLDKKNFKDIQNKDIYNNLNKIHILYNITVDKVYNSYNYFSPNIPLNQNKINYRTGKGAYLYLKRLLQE

Plasmodium falciparum [2] = assay: Effective dose against Plasmodium falciparum; format: functional; conditions: read-out: ED50 (the source's name)
[3] = target: Protein farnesyltransferase (Rattus norvegicus, UniProt Q02293+Q04631); assay: Inhibition of biotinylated lamin B peptide farnesylation by rat farnesyltransferase; format: protein-complex assay
Plasmodium falciparum [4] = assay: Effective dose against Plasmodium falciparum 3D7; format: functional; conditions: read-out: ED50 (the source's name)
Method in brief: (§1)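 Asynchronous culture in human A+ erythrocytes at 0.5% parasitemia and 0.5% hematocrit, in RPMI-1640 with 20% heat-inactivated human A+ plasma. Compound added in DMSO; 48 h at 37 C under 5% CO2/5% O2/90% N2. [8-3H]hypoxanthine added for a further 24 h, then incorporation counted. Uninfected-RBC background subtracted; DMSO = 100% growth. ED50 by linear regression; ≥2 tests, mean.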

Plasmodium falciparum [5] = assay: Effective dose against chloroquine-resistant, pyrimethamine-resistant, mefloquine-resistant Plasmodium falciparum Dd2; format: functional; conditions: read-out: ED50 (the source's name)
Method in brief: (§2)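 Asynchronous blood-stage culture (0.5% parasitemia, 0.5% hematocrit) in RPMI-1640 with 20% heat-inactivated human A+ plasma, human A+ erythrocytes. Compound added from DMSO, 48 h at 37 C under 5% CO2/5% O2/90% N2. [8-3H]hypoxanthine then added for a further 24 h and uptake counted. Uninfected-RBC background subtracted; DMSO vehicle = 100% growth. ED50 by linear regression, mean of at least two runs.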

Plasmodium falciparum [6] = assay: Effective dose against chloroquine-sensitive, pyrimethamine-sensitive, mefloquine-sensitive Plasmodium falciparum HB3; format: functional; conditions: read-out: ED50 (the source's name); method in brief: as §1
Plasmodium falciparum [7] = assay: Effective dose against chloroquine-resistant, pyrimethamine-resistant, mefloquine-sensitive Plasmodium falciparum K1; format: functional; conditions: read-out: ED50 (the source's name); method in brief: as §2
Plasmodium falciparum [8] = assay: Effective dose against chloroquine-sensitive, pyrimethamine-sensitive, mefloquine-sensitive Plasmodium falciparum 3D7; format: functional; conditions: read-out: ED50 (the source's name); method in brief: as §1
Plasmodium falciparum [9] = assay: Effective dose against chloroquine-resistant, pyrimethamine-resistant, mefloquine-sensitive Plasmodium falciparum W2; format: functional; conditions: read-out: ED50 (the source's name); method in brief: as §2

| Compound | IC50 [1] [nM] | EC50 (Plasmodium falciparum [2]) [nM] | IC50 [3] [nM] | EC50 (Plasmodium falciparum [4]) [nM] | EC50 (Plasmodium falciparum [5]) [nM] | EC50 (Plasmodium falciparum [6]) [nM] | EC50 (Plasmodium falciparum [7]) [nM] | EC50 (Plasmodium falciparum [8]) [nM] | EC50 (Plasmodium falciparum [9]) [nM] |
| --- | --- | --- | --- | --- | --- | --- | --- | --- | --- |
| N#Cc1ccc(Cn2cncc2CN[C@H]2CCN(Cc3cccc(Cl)c3)C2=O)cc1 |  | > 5000 |  |  |  |  |  |  |  |
| CCN(CC)CCCC(C)Nc1ccnc2cc(Cl)ccc12 (configuration not stated) [CHLOROQUINE] |  |  |  |  | 78 | 5 | 200 | 8 | 125 |
| C=C(Br)CN(C1Cc2cc(C#N)ccc2N(Cc2cncn2C)C1)S(=O)(=O)c1cn(C)cn1 (configuration not stated) | 0.4 |  | 0.8 |  | 10 | 10 | 10 | 6 | 14 |
| C=C(C)CN(C1Cc2cc(C#N)ccc2N(Cc2cncn2C)C1)S(=O)(=O)c1cn(C)cn1 (configuration not stated) | 0.6 |  | 0.7 |  | 10 | 12 | 15 | 7 | 21 |
| Cn1cnc(S(=O)(=O)N(CC(=O)NC(C)(C)C)C2Cc3cc(C#N)ccc3N(Cc3cncn3C)C2)c1 (configuration not stated) | 1.2 |  | 1.5 |  | 4 | 7 | 7 | 5 | 8 |
| Cn1cncc1CN1CC(N(CC(=O)NC(C)(C)C)S(=O)(=O)c2cccnc2)Cc2cc(C#N)ccc21 (configuration not stated) | 25 |  | 6 | 2700 |  |  |  |  |  |
| NC(=O)N1CCC(CC(=O)N2CCC([C@H]3c4ncc(Br)cc4CCc4cc(Cl)cc(Br)c43)CC2)CC1 [LONAFARNIB] | > 250 | 3000 |  |  |  |  |  |  |  |
| CCc1nc(N)nc(N)c1-c1ccc(Cl)cc1 [PYRIMETHAMINE] |  |  |  |  | 16000 | 2 | 25000 | 39 |  |
| Cn1cncc1CN1CC(N(CC(=O)NC(C)(C)C)S(=O)(=O)c2ccccn2)Cc2cc(C#N)ccc21 (configuration not stated) | 1.4 |  | 1.8 | 85 |  |  |  |  |  |
| Cn1cnc(S(=O)(=O)N(Cc2ccccc2)C2Cc3cc(C#N)ccc3N(Cc3cncn3C)C2)c1 (configuration not stated) | 0.6 |  | 1.2 |  | 8 | 10 | 9 | 5 | 14 |
| Cn1cncc1[C@@](N)(c1ccc(Cl)cc1)c1ccc2c(c1)c(-c1cccc(Cl)c1)cc(=O)n2C [TIPIFARNIB] | 7 | 3000 |  |  |  |  |  |  |  |
| Cn1cnc(S(=O)(=O)N(CC(=O)OC(C)(C)C)C2Cc3cc(C#N)ccc3N(Cc3cncn3C)C2)c1 (configuration not stated) | 0.9 |  | 1.2 |  | 6 | 7 | 20 | 5 |  |
| O[C@H](c1cc(C(F)(F)F)nc2c(C(F)(F)F)cccc12)[C@@H]1CCCCN1 [MEFLOQUINE] |  |  |  |  | 100 | 29 | 10 | 24 | 9 |

More lines, main results first:

| IC50 [1] [nM] | EC50 (Plasmodium falciparum [2]) [nM] | IC50 [3] [nM] | EC50 (Plasmodium falciparum [4]) [nM] | Compound | EC50 (Plasmodium falciparum [5]) [nM] | EC50 (Plasmodium falciparum [6]) [nM] | EC50 (Plasmodium falciparum [7]) [nM] | EC50 (Plasmodium falciparum [8]) [nM] | EC50 (Plasmodium falciparum [9]) [nM] |
| --- | --- | --- | --- | --- | --- | --- | --- | --- | --- |
| 15 | > 20000 |  |  | CSCC[C@H](NC(=O)c1ccc(CNCc2c[nH]cn2)cc1-c1ccccc1C)C(=O)O |  |  |  |  |  |
| 9 | > 5000 |  |  | Cn1cncc1C(O)(CN1CCC(C#N)=C(c2cccc3ccccc23)C1)c1ccc(C#N)cc1 (configuration not stated) |  |  |  |  |  |
| 0.8 |  | 3 | 113 | Cc1onc(-c2ccccc2)c1CN(C1Cc2cc(C#N)ccc2N(Cc2cncn2C)C1)S(=O)(=O)c1ccccn1 (configuration not stated) |  |  |  |  |  |
| 28 |  | 1000 | 3000 | Cn1cnc(S(=O)(=O)N(Cc2ccc3ccccc3c2Br)C2Cc3cc(C#N)ccc3N(Cc3cncn3C)C2)c1 (configuration not stated) |  |  |  |  |  |
| 1000 | 150 |  |  | CSCC[C@H](NC(=O)c1ccc(CNCc2cnc[nH]2)cc1-c1ccccc1C)C(=O)OCc1ccccc1 |  |  |  |  |  |
| 42 |  | 7.6 | > 5000 | Cn1cncc1CN1CC(N(CC(=O)NC(C)(C)C)S(=O)(=O)Cc2ccc(F)cc2)Cc2cc(C#N)ccc21 (configuration not stated) |  |  |  |  |  |
| 2.8 |  | 3.8 | 51 | Cn1cncc1CN1CC(N(Cc2ccccn2)S(=O)(=O)c2ccccn2)Cc2cc(C#N)ccc21 (configuration not stated) |  |  |  |  |  |
| 165 |  | 440 | 2750 | Cn1cncc1CN1CC(N(Cc2ccc3ccccc3c2Br)S(=O)(=O)c2ccccn2)Cc2cc(C#N)ccc21 (configuration not stated) |  |  |  |  |  |
| 5 | > 5000 |  |  | CCSC[C@H](CC1CCCCC1)NCc1ccc(C(=O)N[C@@H](CCSC)C(=O)O)c(-c2ccccc2C)c1 |  |  |  |  |  |
| 55 |  | 10 | 3000 | Cn1cncc1CN1CC(N(Cc2cc3nsnc3cc2Cl)S(=O)(=O)c2ccccn2)Cc2cc(C#N)ccc21 (configuration not stated) |  |  |  |  |  |
| 1000 |  | 160 | > 5000 | Cn1cncc1CN1CC(N(CC(=O)NC(C)(C)C)S(=O)(=O)c2ccncc2)Cc2cc(C#N)ccc21 (configuration not stated) |  |  |  |  |  |
| 1.1 |  | 3.2 | 100 | Cn1cnc(S(=O)(=O)N(CC2CCN(C(=O)OC(C)(C)C)CC2)C2Cc3cc(C#N)ccc3N(Cc3cncn3C)C2)c1 (configuration not stated) |  |  |  |  |  |
| 8 |  | 5 | > 5000 | Cn1cncc1CN1CC(N(CC(=O)NC(C)(C)C)S(=O)(=O)c2nccn2C)Cc2cc(C#N)ccc21 (configuration not stated) |  |  |  |  |  |
| 1.5 |  | 3.4 | 55 | Cc1ccccc1CN(C1Cc2cc(C#N)ccc2N(Cc2cncn2C)C1)S(=O)(=O)c1cn(C)cn1 (configuration not stated) |  |  |  |  |  |
